# Screens (PubChem)
# Autophagy mod: modulators of autophagy; AID 463193; 190,000 tested, 0.98% active; MEF GFP-LC3 puncta imaging; test concentration mostly 10 µM; calls only at 10 µM (by protocol);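 active = percentage of spot-positive cells more than 3 SD above its plate mean, without a fluorescence outlier flag or 80% toxicity; inconclusive = no clear call, values can overlap the other calls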
# MDM2 E3 inh: inhibitors of human Mdm2 E3 ubiquitin ligase. Q00987. cell-based MDM2 ubiquitination luciferase reporter, 2 h; 0 = plate control, 100 = twice control, blank-subtracted. signal enhancement, % at 5 µM. 210,000 tested, 0.11% active. AID 1230;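 active = signal enhancement of 30% or more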;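 also: luminescence tracks abundance of the self-degrading MDM2-luciferase fusion protein; higher signal means inhibition of MDM2 E3 ligase activity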
# Target sequence (Q00987 whole entry, looked up, the tested form may be a part): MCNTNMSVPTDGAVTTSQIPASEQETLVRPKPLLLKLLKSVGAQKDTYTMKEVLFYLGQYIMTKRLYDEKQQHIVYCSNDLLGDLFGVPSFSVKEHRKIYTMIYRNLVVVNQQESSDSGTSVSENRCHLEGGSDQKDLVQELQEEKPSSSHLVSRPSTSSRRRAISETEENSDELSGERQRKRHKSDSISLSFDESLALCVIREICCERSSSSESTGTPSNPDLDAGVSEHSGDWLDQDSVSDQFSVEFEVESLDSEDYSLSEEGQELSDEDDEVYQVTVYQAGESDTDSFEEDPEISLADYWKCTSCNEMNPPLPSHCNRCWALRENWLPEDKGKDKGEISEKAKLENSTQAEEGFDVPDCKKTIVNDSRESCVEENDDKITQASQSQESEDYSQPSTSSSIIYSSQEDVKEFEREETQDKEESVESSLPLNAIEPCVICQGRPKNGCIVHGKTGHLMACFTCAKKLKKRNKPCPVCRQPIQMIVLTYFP
#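 Assay system: stable mammalian line carrying autodegrading MDM2–luciferase fusion reporter; Input: 2000 cells in each well; Compound dosing: single-point 5 µM; Schedule: 2 h compound exposure at 37 °C; Signal: SteadyLite luciferase luminescence after 15 min room-temperature reagent incubation; Evaluation: % luminescence enhancement versus blank-corrected plate control mean; Benchmarks: plate controls and plate blanks.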
# Dynein cargo inh: blocks dynein driven cargo transport along microtubules; 3617.4 mouse cells, GR-EGFP nuclear translocation imaging; test concentration mostly 20 µM; stimulated with dexamethasone, 1 µM; hits give low values; z-score, hits read low; 220,000 tested, 0.47% active; AID 1381;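 active = plate z-score of nuclear minus cytoplasmic receptor signal below a set negative limit, without overly bright fluorescence or cell loss, cut at about -3.5 in these data, passing the limit was not always enough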;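 also: z-score of nuclear minus cytoplasmic ring GR-EGFP intensity difference per well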
#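 Buffer or medium: tet-free, stripped-serum medium; reagent: dexamethasone at 1.0 µM final, 30 min; incubation: 48 h induction, 1 h compound, 30 min dex at 37 °C; measured by: formaldehyde fixation, Hoechst nuclear stain, 10x automated fluorescence imaging; read-out: nuclear-to-cytoplasmic GR-EGFP distribution per well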
# TNF death inh: inhibitors of TNF-alpha induced necroptosis in Jurkat FADD-/- cells | Jurkat FADD-/- TNF necroptosis rescue, ATP luminescence, 24 h; 0 = TNF only, 100 = no-TNF cells | activation (protection from cell death), % at 10 µM | 220,000 tested, 0.068% active | AID 463075;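 active = activation, meaning protection from cell death, of at least 50% relative to plate controls; inactive = activation below 50%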;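 also: necroptosis triggered by 40 ng/mL TNF-alpha added together with compound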
# zVAD death inh: L929 zVAD cell death inhibition. 220,000 tested, 0.38% active. viability rescue, % at 10 µM. L929 zVAD necroptosis rescue, ATP luminescence, 24 h; with zVAD 60 µM;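 active = activation, scaled between plate controls, above about 75%, limit read from the data; inactive = activation under that limit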
# Hck-Nef inh: blocks Nef-activated human Hck kinase; inhibition, % at 20 µM; Recombinant Hck-YEEI plus Nef, Z-Lyte FRET kinase assay; 220,000 tested, 0.68% active; AID 463187; P08631;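 active = Hck-Nef kinase inhibition above about 50%, limit read from the data; inactive = inhibition below that limit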
# A number is an active result; - = inactive; ? = inconclusive; . = no result shown; + = active, no number. Compounds with a hit are over-represented: about 2.4% of the library has one in this group of screens.
SMILES,Autophagy mod,MDM2 E3 inh,Dynein cargo inh,TNF death inh,zVAD death inh,Hck-Nef inh
Cc1c(C(=O)OCC(C)C)[nH]c2c1C(=O)CC(c1ccco1)C2 (configuration not stated),.,-,-,-,-,-
O=C1CC(=O)c2c1cccc2[N+](=O)[O-],.,-,-,-,-,75
CC(/C=C1\SC(=S)N(NS(=O)(=O)c2ccccc2)C1=O)=C\c1ccccc1,.,-,-,-,-,74
c1ccn2c(c1)nc1c2nc2ccccn21,-,-,-,-,-,66.0
CC(Sc1nnc(NCc2ccccc2)s1)C(=O)Nc1ccc2c(c1)C(=O)c1ccccc1C2=O (configuration not stated),-,-,-,80,-,-
CCCCOC(=O)Cn1cnc2ccc(Br)cc2c1=O,-,-,-,-,-,-
COc1cccc(N/C(N)=N/c2nc(CSc3ccccn3)cc(=O)[nH]2)c1,+,-,-,-,-,-
CNc1nnc(-c2cc3ccccc3oc2=O)s1,-,-,-,-,-,-
Cn1cc(/C=C2\SC(=O)N(c3ccccc3)C2=O)c2ccccc21,+,-,-,-,-,-
Cc1nn(Cc2c(F)cccc2Cl)c(C)c1[N+](=O)[O-],-,-,-,76,-,-
COc1cc2nc(SCc3c(C)noc3C)n(CCC3=CCCCC3)c(=O)c2cc1OC,+,-,-,-,-,-
O=c1oc2c(CN3CCOCC3)c(O)c(Cl)cc2c2c1CCCC2,-,-,-,-,-,79.7
Cc1nc(-c2ccncc2)nc(NCCNc2ccc(C(F)(F)F)cn2)c1Cl,.,-,-,-,-,-
CC1CC(C)(C)N(C(=O)CN2C(=O)c3ccccc3C2=O)c2ccccc21 (configuration not stated),+,-,-,-,-,-
Cc1cc(C)cc(-n2c(N)c(C(=O)Nc3c(C)n(C)n(-c4ccccc4)c3=O)c3nc4ccccc4nc32)c1,-,-,-,-,-,54
Cc1ccc(C)c(S(=O)(=O)ON2C(=O)c3ccccc3C2=O)c1,-,-,-3.6,-,-,-
CCN1CCN(CCCN(Cc2ccco2)C(=S)Nc2cccc(Cl)c2C)CC1,+,-,-,-,-,-
CC(=O)N(CC1CCCO1)c1nnc(-c2ccccn2)s1 (configuration not stated),-,-,-,65.1,-,-
COCCNC(=O)CN(C(=O)c1ccc(N2CCCC2)nc1)c1ccccc1,+,-,-,-,-,-
COCCNC(=O)CS(=O)Cc1nc(-c2ccc(OC)cc2)oc1C (configuration not stated),+,-,-,-,-,-
Cc1cc(=O)oc2c(CN3CCN(C)CC3)c(O)c(Cl)cc12,-,-,-,-,-,105.8
NC(=O)CC(NC(=O)Cc1cccc2ccccc12)c1ccc(NCC2CC2)c([N+](=O)[O-])c1 (configuration not stated),.,-,-,-,-,-
Cc1ccccc1CN(C)CC(=O)NC(C)CCc1ccccc1 (configuration not stated),+,-,-,-,-,-
CN1CCN(S(=O)(=O)c2cccc(C(=O)NCc3ccccc3Cl)c2)CC1,-,-,-,-,-,-
CCn1cc(C(=O)NCc2ccccc2OC)c(=O)c2cc(S(=O)(=O)N(C)C)ccc21,-,37,-,-,-,-
SMILES,Autophagy mod,MDM2 E3 inh,Dynein cargo inh,TNF death inh,zVAD death inh,Hck-Nef inh
CCCCN(CC)CCCNC(=S)Nc1ccc2nc(N3CCN(CC)CC3)cc(C)c2c1,+,-,-,-,-,-
Cc1ccc(CC(=O)NC(C)CCc2ccccc2)cc1 (configuration not stated),-,-,-,-,-,-
Cc1ccc(S(=O)(=O)N2CCCCC2C(=O)O)s1 (configuration not stated),-,-,-,-,-,-
CCCOC(=O)c1ccc(O)c(OC)c1,-,45,-,-,-,-
CCCCCCC(=O)Cc1cc(OC)c(OC)cc1C=C(C(=O)OCC)C(=O)OCC,-,.,-4.3,-,-,-
Cc1nn(-c2ccccc2)c2c1cc1c(=O)n(C)c(=O)nc-1n2-c1ccccc1F,.,-,-,-,-,87.4
CC1C/C(=C/c2cccn2C)C(=O)/C(=C/c2cccn2C)C1 (configuration not stated),-,-,-,-,-,-
CCCc1nnc(NC(=O)CCC(=O)NCc2ccc(OC)cc2)s1,.,-,-,-,-,-
COc1cc(/C=C(\C#N)c2nc(-c3cc4ccccc4oc3=O)cs2)ccc1O,-,-,-,-,-,-
NC(=O)c1cc(NC(=O)c2ccc(NS(=O)(=O)c3cccs3)cc2)cc(C(N)=O)c1,.,.,-,-,-,-
O=c1oc2c(CN3CCOCC3)c(O)ccc2c2c1CCCC2,-,-,-,-,-,54.2
CC(=O)Nc1ccc(NC(=O)c2ccccc2S(=O)(=O)c2ccccc2[N+](=O)[O-])cc1,-,-,-,-,-,-
O=C1/C(=C/c2cccc([N+](=O)[O-])c2)CCc2ccccc21,-,-,-,-,-,-
CCOC(=O)C(NC(=O)CC)(Nc1ccc(S(N)(=O)=O)cc1)C(F)(F)F (configuration not stated),.,-,-,-,-,-
CCC(CC)NC(=O)Nc1ccccc1C(F)(F)F,.,-,-,-,-,-
COc1ccccc1/C=C/C(=O)c1cc(Br)ccc1OC(=O)c1ccco1,-,.,-5.3,-,-,-
CCN1C(=O)N(S(=O)(=O)c2ccc(C)cc2)[C@@H](c2ccccc2)C(C(=O)OC)=C1C,.,-,-,-,-,-
CN(Cc1c(O)ccc2c1oc(=O)c1ccccc12)C1CCCCC1,-,-,-,-,-,-
COc1cc(/C=N/N=C2/NC(=O)C(Cc3ccccc3)S2)ccc1O (configuration not stated),-,-,-,-,-,-
Cc1ccc(NC(=O)CCC(=O)OCC(=O)c2ccc(Oc3ccc([N+](=O)[O-])cc3)cc2)cc1C,-,-,-,-,-,-
COc1ccc(NC(=O)Cn2ncc(Cl)c(Cl)c2=O)cc1S(=O)(=O)N1CCOCC1,-,-,-,-,-,-
O=C(c1cn(-c2ccccc2)nc1-c1cccs1)N1CCOCC1,-,33,-,-,-,-
NC(=O)Cc1ccc(Nc2nnc(-c3ccccc3)c3ccccc23)cc1,-,-,-,-,-,-
Cc1cc(NCC2CCCO2)n2c(nc3ccccc32)c1C#N (configuration not stated),-,-,-,-,-,95.4
COCC(=O)Nc1ccc([N+](=O)[O-])cc1OC,-,-,-,-,-,-
O=C(Nc1ccc(N2CCCC2)cc1)c1ccc(Br)o1,-,.,-,-,-,-
